In ChEMBL document CHEMBL1140591, “Syntheses of novel myxopyronin B analogs as potential inhibitors of bacterial RNA polymerase” (Bioorg Med Chem Lett, 2007):
Values after ≈ are worked out from the molar mass of the structure shown.

Assays:
CEM-SS = assay: Cytotoxicity against human CEM-SS cells upto 40 uM after 3 days; assay type: cell-based; details: 72 h
Procedure, shortened: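 CEM-SS T lymphocytes were incubated with compound for 3 days and then treated with XTT. The signal was read […] at 450 nm/650 nm, and CC50 was determined from the readings.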

Staphylococcus aureus = assay: Antibacterial activity against Staphylococcus aureus; assay type: functional
Escherichia coli [1] = assay: Antibacterial activity against Escherichia coli; assay type: functional
Procedure, shortened: (§1)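 MIC determined by growth inhibition testing; the same test was also run against S. aureus.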

Escherichia coli [2] = assay: Inhibition of Escherichia coli DNA-dependent RNA polymerase at 10 uM by nucleotide coupled NADPH/pyrophosphate release assay
[3] = Inhibition of Escherichia coli DNA-dependent RNA polymerase by nucleotide coupled NADPH/pyrophosphate release assay
Procedure, shortened: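 In the pyrophosphate-release coupled assay, NADPH was monitored by fluorescence (emission ~440 nm) instead of absorbance at 340 nm. Some compounds were also tested by incorporation of radiolabeled nucleotide into RNA.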

Escherichia coli [4] = assay: Antibacterial activity against Escherichia coli Tol C mutant; assay type: functional; procedure, shortened: as §1

| SMILES | Activity (CEM-SS) | MIC (Staphylococcus aureus) [µg/mL] | MIC (Escherichia coli [1]) [µg/mL] | inhibition (Escherichia coli [2]) [%] | IC50 [3] [µM] | MIC (Escherichia coli [4]) [µg/mL] |
| --- | --- | --- | --- | --- | --- | --- |
| COC(=O)N/C=C/CCCc1cc(O)c(C(=O)/C=C/c2ccc3[nH]ccc3c2)c(=O)o1 | Non-toxic | > 64 | > 64 | < 20 |  |  |
| CCCC/C(C)=C/C=C(\C)C(=O)c1ccc(C(C)CC/C=C/NC(=O)OC)cc1O (stereo not drawn) | Non-toxic | > 64 | > 64 | 38 |  |  |
| CCCC/C(C)=C/C=C(\C)C(=O)c1c(O)cc(C(C)CC/C=C/NC(=O)OC)n(C)c1=O (stereo not drawn) | Non-toxic | > 64 | > 64 |  | 20.5 |  |
| CCCC/C(C)=C/C=C(\C)C(=O)c1c(O)cc(CCC/C=C/NC(=O)OC)oc1=O [DESMETHYL MYXOPYRONIN B] | Non-toxic | 4 (≈ 9.58 µM) | > 64 |  | 0.34 | 1 (≈ 2.4 µM) |
| COC(=O)N/C=C/CCC(C)c1cc(O)c(C(=O)NC/C=C(\C)CCC=C(C)C)c(=O)o1 (stereo not drawn) | Non-toxic | > 64 | > 64 | < 20 |  | 16 (≈ 35.8 µM) |
| CCCCCCCCC(=O)c1c(O)cc(CCC/C=C/NC(=O)OC)oc1=O | Non-toxic | > 64 | > 64 | < 20 |  |  |
| COC(=O)N/C=C/CCCc1cc(O)c(C(=O)/C(C)=C\c2ccco2)c(=O)o1 | Non-toxic | > 64 | > 64 | < 20 |  |  |
| CCCCCC(=O)c1c(O)cc(CCC/C=C/NC(=O)OC)oc1=O | Non-toxic | > 64 | > 64 | < 20 |  |  |
| CCCC/C(C)=C/C=C(\C)C(=O)c1c(O)cc(CCC/C=C/NC(=O)OC)n(C)c1=O | Non-toxic | > 64 | > 64 |  | 15 |  |
| CCCC/C(C)=C/C=C(\C)C(=O)c1c(O)cc([C@H](C)CC/C=C/NC(=O)OC)oc1=O [MYXOPYRONIN B] | Non-toxic | 1 (≈ 2.32 µM) | > 64 |  | 0.92 | 2 (≈ 4.63 µM) |
